Assay results published in ChEMBL document CHEMBL1153057, “Chemical constituents of propolis from Myanmar and their preferential cytotoxicity against a human pancreatic cancer cell line” (2009).
Activity calls are given as the source filed them. The rule behind the calls is not given here.

Experiments:
[1] = tested on: PANC-1; experiment: Cytotoxicity against human PANC1 cells in nutrient-deprived condition assessed as 100% cell death after 24 hrs by WST8 assay; format: functional
Procedure, shortened: (§1)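 PANC-1 cells, 2 × 10⁴ per well, grown 24 h in DMEM at 37 °C under 5% CO2, PBS-washed, then switched to DMEM or nutrient-deprived medium (glucose-, amino acid- and serum-free salts, vitamins, 25 mM HEPES, pH 7.4) holding serial dilutions for 24 h. Viability by WST-8 (10% in DMEM, 3 h, A450), blank-corrected against untreated control, mean of three wells. PC100/PC50 = concentration killing 100%/50% of cells preferentially in NDM.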

[2] = tested on: PANC-1; experiment: Cytotoxicity against human PANC1 cells in nutrient-deprived condition assessed as 50% cell death after 24 hrs by WST8 assay; format: functional; procedure, shortened: as §1
[3] = tested on: PANC-1; experiment: Cytotoxicity against human PANC1 cells in nutrient-deprived condition assessed as complete preferential cell death at 6.25 uM within 24 hrs of starvation by WST8 assay; format: functional
[4] = tested on: PANC-1; experiment: Cytotoxicity against human PANC1 cells in nutrient-deprived condition assessed as complete preferential cell death at 50 uM within 6 hrs of treatment by WST8 assay; format: functional
[5] = tested on: PANC-1; experiment: Induction of apoptosis in human PANC1 cells in nutrient deprived condition assessed as morphological changes at 6.25 uM within 24 hrs of treatment using phase contrast microscopy by WST8 assay; format: functional, cell-based

Row | SMILES | CD100 [1] | PC50 [2] | Activity [3] | Activity [4] | Activity [5]
1 | C[C@H](CC/C=C(\CO)C(=O)O)[C@H]1CC[C@@]2(C)[C@@H]3CC[C@H]4C(C)(C)[C@@H](O)CC[C@@]45C[C@@]35CC[C@]12C | >100 µM | >100 µM |  |  | 
2 | C/C(=C\CC(O)[C@@H](C)[C@H]1CC[C@@]2(C)[C@@H]3CC[C@H]4C(C)(C)[C@H](O)CC[C@@]45C[C@@]35CC[C@]12C)C(=O)O (stereo partly specified) | 25 µM | 13.4 µM |  |  | 
3 | C/C(=C\CC[C@@H](C)[C@H]1CC[C@@]2(C)[C@@H]3CC[C@H]4C(C)(C)[C@@H](O)CC[C@@]45C[C@@]35CC[C@]12C)C(=O)O [MANGIFEROLIC ACID] | >100 µM | >100 µM |  |  | 
4 | C[C@H](CC/C=C(\CO)C(=O)O)[C@H]1CC[C@@]2(C)[C@@H]3CC[C@@H]4[C@@]5(CCC(=O)[C@@]4(C)CO)C[C@@]35CC[C@]12C | >100 µM | >100 µM |  |  | 
5 | C/C(=C\C(O)C[C@@H](C)[C@H]1CC[C@@]2(C)[C@@H]3CC[C@H]4C(C)(C)[C@@H](O)CC[C@@]45C[C@@]35CC[C@]12C)C(=O)O (stereo partly specified) | >100 µM | >100 µM |  |  | 
6 | CC(C)=CCc1cc([C@@H]2CC(=O)c3c(O)cc(O)c(CC=C(C)C)c3O2)ccc1O [LESPEDEZAFLAVANONE B] | 25 µM | 19.8 µM |  |  | 
7 | O=c1[nH]cc(F)c(=O)[nH]1 [FLUOROURACIL] | >100 µM | >100 µM |  |  | 
8 | COc1ccc([C@@H]2CC(=O)c3c(O)cc(O)c(CC=C(C)C)c3O2)cc1CC=C(C)C | 12.5 µM | 7.9 µM |  |  | 
9 | C/C(=C/C=C/[C@@H](C)[C@H]1CC[C@@]2(C)[C@@H]3CC[C@H]4C(C)(C)C(=O)CC[C@@]45C[C@@]35CC[C@]12C)C(=O)O | 6.3 µM | 4.3 µM | 100% | 100% | Active
10 | CC(=O)O[C@H]1C(=O)[C@@]2(C)[C@H]([C@H](OC(=O)c3ccccc3)[C@]3(O)C[C@H](OC(=O)[C@H](O)[C@@H](NC(=O)c4ccccc4)c4ccccc4)C(C)=C1C3(C)C)[C@]1(OC(C)=O)CO[C@@H]1C[C@@H]2O [PACLITAXEL] | >100 µM | >100 µM |  |  | 
11 | C/C(C=O)=C\CC[C@@H](C)[C@H]1CC[C@@]2(C)[C@@H]3CC[C@H]4C(C)(C)[C@@H](O)CC[C@@]45C[C@@]35CC[C@]12C | >100 µM | >100 µM |  |  | 
12 | C/C(=C\CC[C@@H](C)[C@H]1CC[C@@]2(C)[C@@H]3CC[C@H]4C(C)(C)[C@H](O)CC[C@@]45C[C@@]35CC[C@]12C)C(=O)O [ISOMANGIFEROLIC ACID] | 25 µM | 13.7 µM |  |  | 
13 | C/C(=C\CC[C@@H](C)[C@H]1CC[C@@]2(C)[C@@H]3CC[C@H]4C(C)(C)C(=O)CC[C@@]45C[C@@]35CC[C@]12C)C(=O)O [MANGIFERONIC ACID] | >100 µM | >100 µM |  |  | 
14 | C[C@H](CC/C=C(\CO)C(=O)O)[C@H]1CC[C@@]2(C)[C@@H]3CC[C@H]4C(C)(C)C(=O)CC[C@@]45C[C@@]35CC[C@]12C | 50 µM | 38.5 µM |  |  | 
15 | C/C(=C\CC[C@@H](C)[C@H]1CC[C@@]2(C)[C@@H]3CC[C@@H]4[C@@]5(CCC(=O)[C@@]4(C)CO)C[C@@]35CC[C@]12C)C(=O)O | >100 µM | >100 µM |  |  | 
16 | C/C(=C\C(O)C[C@@H](C)[C@H]1CC[C@@]2(C)[C@@H]3CC[C@H]4C(C)(C)C(=O)CC[C@@]45C[C@@]35CC[C@]12C)C(=O)O (stereo partly specified) | 50 µM | 28 µM |  |  | 
17 | CC(C)=CCc1c(O)cc(O)c2c1O[C@H](c1ccc(O)cc1)CC2=O [SOPHORAFLAVANONE B] | 50 µM | 39.4 µM |  |  | 
18 | COc1cc(C[C@H]2C(=O)OC[C@@H]2Cc2ccc(OC)c(OC)c2)ccc1O [ARCTIGENIN] | 1 µM | 0.4 µM |  |  | 
19 | C[C@H](CC/C=C(\CO)C(=O)O)[C@H]1CC[C@@]2(C)[C@@H]3CC[C@H]4C(C)(C)[C@H](O)CC[C@@]45C[C@@]35CC[C@]12C | 25 µM | 15.5 µM |  |  | 
